Data set [1] can be described thus: acute toxicity against mouse after ip administration. The format is organism-based. As to conditions: in vivo. The method, boiled down: (§1)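 Single iv or ip injection; two female SD rats or male CD2F1 mice per dose group. Lethality and clinical signs of toxicity observed for 28 days to give an approximate LD50. Animals kept specific-pathogen-free with pellet diet and acidified water (pH 3) ad libitum.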

In data set [2] the test system is P388. As to the kind of experiment: In vivo antitumor activity against murine P388 leukemia; Effective. The class given is functional, organism-based. The conditions noted are these: Mus musculus.
A short description of data set [3]: acute toxicity against rat after iv administration. The format is organism-based. As to conditions: in vivo. The method in brief:
as §1

In a further data set the test system is L1210. As to the kind of experiment: In vitro antitumor activity against murine leukemic L1210 cells; No activity. The class given is functional, cell-based. As to conditions: Mus musculus.
Data set [4] deals with P388. As to the kind of experiment: In vivo antitumor activity against murine P388 leukemia; No activity. As to conditions: Mus musculus. The format is functional, organism-based.
A short description of data set [5]: pKa. (dissociation constant) of the compound. The class given is physicochemical. The method in brief:
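³¹P NMR titration at 25 °C in aqueous 0.1 M NaCl to keep ionic strength constant. pH adjusted with NaOH or HCl and measured before and after each spectrum. pKa calculated from the pH dependence of the chemical shift.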

On to `O=P1(NCCCl)OCCCN1CCCl` (centres undefined) [IFOSFAMIDE], for which the results for the LD50 in data set [1] and in data set [3] were 700 mg/kg and 300 mg/kg, respectively. Also, in the data set on P388 [2], the Activity result is “Effective”.

Regarding `NP1(=O)NCCCO1` (centres undefined), in the data set on L1210, the Activity entry was “No activity”.

For the molecule `O=P(O)(OCCCNCCCl)OP(=O)(O)OCCCNCCCl`, the LD50 (in general, the dose expected to kill half of the subjects tested) in data set [1] is over 1000 mg/kg. For the same molecule, the Activity entry in the data set with P388 [4] and with L1210 was “No activity” throughout.

Take `O=P(O)(O)OCCCN1CC1`: the median lethal dose (LD50) in data set [1] is 180 mg/kg. The Activity result in the data set with P388 [4] and with L1210 was “No activity” throughout.

Turning to `O=P(O)(O)OCCCNCCCl`, in data set [3], the LD50 worked out at 800 mg/kg. The Activity entry in the data set with P388 [4] and with L1210 was “No activity” throughout.

For `O=P1(NCCCl)NCCCO1` (centres undefined), in data set [3], the LD50 was 800 mg/kg. The Activity entry with P388 [4] and in the data set with L1210 was “No activity” in each case.

For `NP(=O)(O)OCCCNCCCl`, in data set [5], the pKa (usually the pH at which an ionisable group is half protonated) is 2.3.

Consider `O=P1(O)NCCCO1`, for which the pKa in data set [5] was found to be 4.1.

Regarding `NP1(=O)OCCCN1CCCl` (centres undefined), the LD50 in data set [3] was over 1000 mg/kg.

(Values after ChEMBL document CHEMBL1132146, “Chemical stability and fate of the cytostatic drug ifosfamide and its N-dechloroethylated metabolites in acidic aqueous solutions” (J Med Chem, 1999).)
